Where two headings read alike, the source gives them in different places.
What was measured:
[1] = tested on: hippocampus of middle aged humans; conditions: middle aged humans of around 40 years of age; contrast agent; cited from earlier work
Dynamic light scattering = format: physicochemical; conditions: DLS, Malvern Zetasizer Nano; DPBS pH 7.4, 0.05 mM, filtered 0.22 μm
[2] = Zeta potential measurement; format: physicochemical; conditions: Malvern Zetasizer Nano; with NPs
[3] = target: T1, claudin-1 on brain endothelial cells (Mus musculus, UniProt O88551); format: in vivo; conditions: corpus callosum and hippocampus, confocal, ~2 hrs post-injection
T1 sequence (O88551 1-211): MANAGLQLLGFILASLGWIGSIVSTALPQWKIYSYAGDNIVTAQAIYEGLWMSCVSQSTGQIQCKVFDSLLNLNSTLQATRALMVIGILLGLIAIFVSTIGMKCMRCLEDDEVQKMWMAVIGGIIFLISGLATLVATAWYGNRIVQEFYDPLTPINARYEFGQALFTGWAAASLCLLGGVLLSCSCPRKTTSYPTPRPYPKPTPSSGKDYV
Outline: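 Male and female C57BL/6J mice, 2 and 12 months old, received 100 μL of 0.5 mM test NP by tail vein, then a 100 μL PBS flush. About 2 h after injection they were perfused with 4% PFA and brains fixed 24 h. Sections were blocked 1 h at RT, stained overnight at 4 °C with rat anti-CD31 (1:250) and rabbit anti-claudin-1 (1:100), then AF488/AF555 secondaries (1:250, 2 h, RT) and DAPI. Confocal imaging used a 40x objective; colocalization was quantified with JACoP on ≥3 random fields per region per mouse.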

[4] = target: T2, mouse claudin-1 in bEnd.3 cells (Mus musculus, UniProt O88551); experiment: In vitro fluorescence imaging of NP binding to bEnd.3 cells; format: cell-based
T2 sequence (O88551 1-211): T1 sequence (O88551 1-211)
Outline: (§1)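 bEnd.3 mouse brain endothelial cells were grown in DMEM. For mouse claudin-1, cells were treated with ethanol (50 mM) to induce expression. For human claudin-1, cells were transfected with a pCMV plasmid encoding it. Cells were then incubated with AF-647-labelled targeted NPs for 4 hrs and imaged by fluorescence. Claudin-1 induction was checked by western blot relative to β-actin.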

human claudin-3 = target: T3, human claudin-3 (Homo sapiens, UniProt O15551); experiment: Microscale thermophoresis; format: binding; conditions: MST; claudin-3 0.4-14000 nM; C1C2-NP fixed at 70 nM; buffer with 0.1% n-Undecyl-β-D-Maltopyranoside; 23°C
T3 sequence (O15551 1-220): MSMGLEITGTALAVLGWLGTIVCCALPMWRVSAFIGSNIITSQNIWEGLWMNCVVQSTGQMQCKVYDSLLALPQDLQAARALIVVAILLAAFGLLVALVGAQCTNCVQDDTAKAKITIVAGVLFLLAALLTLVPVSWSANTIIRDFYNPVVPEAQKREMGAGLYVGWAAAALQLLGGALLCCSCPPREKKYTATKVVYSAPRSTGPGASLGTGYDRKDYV
Outline: (§2)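 Microscale thermophoresis on a Monolith instrument. AF647-labelled test NP was held at 70 nM against titrated human claudin-3 (0.4–14000 nM), claudin-4 (0.8–28000 nM) or claudin-9 (0.6–20000 nM). Buffer was 10 mM Tris-HCl pH 8.0, 100 mM NaCl, 4% glycerol and 0.1% n-undecyl-β-D-maltopyranoside. As a non-specific control, detergent was titrated 10 mM–0.7 μM against 1 μM AF647-labelled control NP.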

human claudin-9 = target: T4, human claudin-9 (Homo sapiens, UniProt O95484); experiment: Microscale thermophoresis; format: binding; conditions: MST; buffer with 0.1% n-Undecyl-β-D-Maltopyranoside; 23°C; C1C2-NP fixed at 70 nM, claudin-9 0.6-20000 nM
T4 sequence (O95484 1-217): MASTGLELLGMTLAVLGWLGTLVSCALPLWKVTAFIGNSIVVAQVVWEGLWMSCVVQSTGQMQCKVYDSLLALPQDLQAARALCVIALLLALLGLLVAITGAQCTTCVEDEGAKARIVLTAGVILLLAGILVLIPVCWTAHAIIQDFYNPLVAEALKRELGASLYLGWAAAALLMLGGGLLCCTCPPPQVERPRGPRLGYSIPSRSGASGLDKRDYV
Outline: as §2

[5] = Biodistribution in peripheral organs by ICP-MS; format: in vivo, mouse; conditions: ICP-MS of Gd
Outline: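 Male and female C57BL/6J mice, three aged 2 months and three aged 12 months, received 100 μL of 0.5 mM control or targeted Gd-oxide NPs. Transcardial perfusion with ice-cold DPBS followed at 1 hr. Heart, lung, liver, kidneys, spleen, colon and intestine were weighed and digested in HNO3 at 100 °C for 120 minutes. Samples were filtered, diluted and measured for Gd by ICP-MS.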

human claudin-4 = target: T5, human claudin-4 (Homo sapiens, UniProt O14493); experiment: Microscale thermophoresis; format: binding; conditions: MST; buffer with 0.1% n-Undecyl-β-D-Maltopyranoside; 23°C; C1C2-NP fixed at 70 nM, claudin-4 0.8-28000 nM
T5 sequence (O14493 1-209): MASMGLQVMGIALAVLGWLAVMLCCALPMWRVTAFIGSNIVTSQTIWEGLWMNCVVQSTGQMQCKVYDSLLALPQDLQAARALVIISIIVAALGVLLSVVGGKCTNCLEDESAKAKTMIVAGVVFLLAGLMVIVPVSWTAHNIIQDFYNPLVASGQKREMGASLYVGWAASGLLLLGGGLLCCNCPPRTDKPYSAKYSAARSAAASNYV
Outline: as §2

[6] = target: T6, human claudin-1 expressed in bEnd.3 cells (Homo sapiens, UniProt O95832); format: cell-based; conditions: plasmid transfection; NP incubation 4 hrs; fluorescence
T6 sequence (O95832 1-211): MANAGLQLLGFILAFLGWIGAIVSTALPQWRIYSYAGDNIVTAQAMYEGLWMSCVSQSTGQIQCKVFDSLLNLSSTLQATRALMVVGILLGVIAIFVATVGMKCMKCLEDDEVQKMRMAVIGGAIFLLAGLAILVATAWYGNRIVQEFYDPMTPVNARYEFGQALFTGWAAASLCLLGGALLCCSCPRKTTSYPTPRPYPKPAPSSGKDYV
Outline: as §1

[7] = target: C1C2-NP (C1C2 peptide conjugated to PEG diacid coated Gd nanoparticles, AF647 labeled); experiment: MST

CNC[C@H](O)[C@@H](O)[C@H](O)[C@H](O)CO.CNC[C@H](O)[C@@H](O)[C@H](O)[C@H](O)CO.O=C([O-])CN(CCN(CC(=O)[O-])CC(=O)O)CCN(CC(=O)O)C(COCc1ccccc1)C(=O)[O-].[Gd+3] (centres unmarked) [MultiHance]
K^trans, hippocampus [1]: ~ 0.001 min^−1

GSQIYMICNQFYTPGGTG [Ocldn207-NP]
Hydrodynamic size (Dynamic light scattering): 14.23±0.11 nm | Zeta Potential [2]: 3.65±0.19 mV

QEFYDPLTPINARYE [Cldn146-NP]
Hydrodynamic size (Dynamic light scattering): 13.94±0.08 nm | Zeta Potential [2]: 1.62±0.13 mV

SCVSQSTGQIQCKVFDSLLNLNSTLQAT [Cldn53-NP]
Hydrodynamic size (Dynamic light scattering): 13.8±0.11 nm | Zeta Potential [2]: 2.24±0.18 mV

SSVSQSTGQIQSKVDSLLNLNSTQATR [C1C2-NP]
colocalization of claudin-1, CD31 and nanoparticles in brain ([3]; 2-month-old mice): not observed | colocalization of claudin-1, CD31 and nanoparticles in brain ([3]; 12-month-old mice): colocalization | Hydrodynamic size (Dynamic light scattering): 14.5±0.13 nm | NP binding to ethanol-exposed bEnd.3 cells ([4]; ethanol (50mM) induced claudin-1, NP incubation 4 hrs): much higher binding | NP binding to control bEnd.3 cells ([4]; normal culture, low claudin-1 expression, AF-647 modified NPs): no binding | binding to human claudin-3 (in words) (human claudin-3): does not show any binding | binding to human claudin-9 (in words) (human claudin-9): quite weak | Zeta Potential [2]: 7.81±0.38 mV | accumulation in the kidney ([5]; 1 hr post-injection of 100 μL of 0.5 mM NPs, versus control NPs): increased | accumulation in kidneys, 12-month-old compared to 2-month-old mice ([5]; 1 hr post-injection, three mice per age): higher | binding to human claudin-4 (in words) (human claudin-4): quite weak | NP binding to bEnd.3 cells transfected to express human claudin-1 [6]: High NP binding

recombinant human claudin-1 (from UniProt O95832 1-211) (natural protein)
Kd [7]: 21 µM
